A value given as a limit tells only on which side of the number the result lay.

For the experiment, the target named is T1, Mycothiol S-conjugate amidase (Mycobacterium tuberculosis) (UniProt P9WJN1).
T1 sequence (whole entry): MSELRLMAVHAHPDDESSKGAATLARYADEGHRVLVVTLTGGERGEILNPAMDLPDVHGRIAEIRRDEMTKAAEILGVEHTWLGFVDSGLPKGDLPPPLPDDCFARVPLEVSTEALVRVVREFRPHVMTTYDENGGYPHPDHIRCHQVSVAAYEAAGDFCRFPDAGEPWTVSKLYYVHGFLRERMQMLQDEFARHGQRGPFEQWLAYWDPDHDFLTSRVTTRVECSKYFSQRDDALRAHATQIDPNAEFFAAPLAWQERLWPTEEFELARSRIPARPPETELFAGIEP
In words: Inhibition of Mycobacterium tuberculosis MCA at 50 uM. The procedure, abridged: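 Recombinant MCA was assayed by fluorescence-detected HPLC, with mycothiol bimane (MSmB) or its cyclohexyl thioglycoside analog as substrate. Inhibitors were screened at 100 and 50 μM, and the reported values are at a final 50 μM. Each value is the mean of two experiments. Below 10% inhibition was scored as no inhibition.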
In general, inhibition refers to the relative decrease from the control value, in per cent. A high value points to a strong effect. In turn, `Cc1onc(-c2c(F)cccc2Cl)c1C(=O)N[C@H]1[C@@H](O[C@@H]2C[C@](O)(CO)C[C@@H](O)[C@H]2O)O[C@H](CO)[C@@H](O)[C@@H]1O` yielded an inhibition of less than 10%.

`CC(C)S(=O)(=O)c1csc(C(=O)N[C@H]2[C@@H](O[C@@H]3C[C@](O)(CO)C[C@@H](O)[C@H]3O)O[C@H](CO)[C@@H](O)[C@@H]2O)c1Cl` had an inhibition of 11%.

Regarding `O=C(N[C@H]1[C@@H](O[C@@H]2C[C@](O)(CO)C[C@@H](O)[C@H]2O)O[C@H](CO)[C@@H](O)[C@@H]1O)c1ccc([N+](=O)[O-])cc1`, the inhibition came out at 15%.

With `O=C(N[C@H]1[C@@H](O[C@@H]2C[C@](O)(CO)C[C@@H](O)[C@H]2O)O[C@H](CO)[C@@H](O)[C@@H]1O)c1ccco1`, the inhibition is 15%.

`O=C(N[C@H]1[C@@H](O[C@@H]2C[C@](O)(CO)C[C@@H](O)[C@H]2O)O[C@H](CO)[C@@H](O)[C@@H]1O)c1cccs1` displayed an inhibition of 13%.

In turn, `O=C(N[C@H]1[C@@H](O[C@@H]2C[C@](O)(CO)C[C@@H](O)[C@H]2O)O[C@H](CO)[C@@H](O)[C@@H]1O)c1ccc(C(F)(F)F)cc1` came in with an inhibition of 16%.

Compound `O=C(N[C@H]1[C@@H](O[C@@H]2C[C@](O)(CO)C[C@@H](O)[C@H]2O)O[C@H](CO)[C@@H](O)[C@@H]1O)c1cccnc1Sc1ccc(Cl)cc1` had an inhibition of 10%.

`O=C(N[C@H]1[C@@H](O[C@@H]2C[C@](O)(CO)C[C@@H](O)[C@H]2O)O[C@H](CO)[C@@H](O)[C@@H]1O)c1ccc2ccsc2c1` returned an inhibition of less than 10%.

As to `O=C(N[C@H]1[C@@H](O[C@@H]2C[C@](O)(CO)C[C@@H](O)[C@H]2O)O[C@H](CO)[C@@H](O)[C@@H]1O)C1CC1`, the inhibition stood at 13%.

With `CCCc1c(C(=O)N[C@H]2[C@@H](O[C@@H]3C[C@](O)(CO)C[C@@H](O)[C@H]3O)O[C@H](CO)[C@@H](O)[C@@H]2O)cnn1-c1cc(Cl)cc(Cl)c1`, the inhibition came to 26%.

For the compound `O=C(N[C@H]1[C@@H](O[C@@H]2C[C@](O)(CO)C[C@@H](O)[C@H]2O)O[C@H](CO)[C@@H](O)[C@@H]1O)c1ccc2ccccc2c1`, the inhibition was 13%.

For the compound `CN(C)c1ccc(C(=O)N[C@H]2[C@@H](O[C@@H]3C[C@](O)(CO)C[C@@H](O)[C@H]3O)O[C@H](CO)[C@@H](O)[C@@H]2O)cc1`, the inhibition is 44%.

Turning to `O=C(N[C@H]1[C@@H](O[C@@H]2C[C@](O)(CO)C[C@@H](O)[C@H]2O)O[C@H](CO)[C@@H](O)[C@@H]1O)c1ccncc1`, the inhibition amounted to 46%.

In turn, `CCCSc1cc(C(=O)N[C@H]2[C@@H](O[C@@H]3C[C@](O)(CO)C[C@@H](O)[C@H]3O)O[C@H](CO)[C@@H](O)[C@@H]2O)ccn1` registered an inhibition of 15%.

The record behind these values is ChEMBL document CHEMBL1146278, “Design and synthesis of substrate-mimic inhibitors of mycothiol-S-conjugate amidase from Mycobacterium tuberculosis” (Bioorg Med Chem Lett, 2007).
